Screens: PubChem BioAssay, several laboratories
CCR6 antag: blocks CCL20-driven beta-arrestin recruitment at human CCR6. CHO-K1 CCR6 PathHunter beta-arrestin, luminescence, CCL20-stimulated. hit rate 0.49% among 340,000. inhibition, % at 20 µM;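 active means compounds whose inhibition of the agonist-driven luminescence signal at 20 µM reaches about 50%, limit read from the data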;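 further: cells stimulated with CCL20 at 14 nM final; plate controls were DMSO with CCL20 for no effect and DMSO without agonist for full effect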
CXCR6 inh: CXCR6 (human) receptor inhibition; CHO-K1 PathHunter CXCR6 beta-arrestin, luminescence; O00574; AID 602244; inhibition, % at 20 µM; hit rate 0.36% among 360,000; in the data active means inhibition above about 34%, passing the limit was not always enough;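 further: antagonist mode with CXCL16 agonist at 10 nM final; 0% = 10 nM CXCL16 with DMSO and 100% = unstimulated wells without agonist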
PfG6PD inh: PfG6PD (Plasmodium falciparum) enzyme inhibition | inhibition, % at 20 µM | hit rate 0.78% among 350,000 | PfGluPho enzyme, NADPH resazurin-diaphorase fluorescence;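 active means inhibition reaching at least a set limit at 20 µM in the primary screen, cut at about 59% in these data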;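 further: 0% = DMSO wells with substrate and 100% = DMSO wells lacking glucose-6-phosphate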
B2AR ag: activates human beta-2 adrenergic receptor causing internalization; hit rate 0.43% among 340,000; Am2.2-beta2AR cells, FAP receptor internalization, flow cytometry; response, % (concentration not given with the values); P07550;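 active means response above a set limit, near 3 SD of response in nonfluorescent compounds, cut at about 42% in these data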
Target sequence (P07550 whole entry, looked up): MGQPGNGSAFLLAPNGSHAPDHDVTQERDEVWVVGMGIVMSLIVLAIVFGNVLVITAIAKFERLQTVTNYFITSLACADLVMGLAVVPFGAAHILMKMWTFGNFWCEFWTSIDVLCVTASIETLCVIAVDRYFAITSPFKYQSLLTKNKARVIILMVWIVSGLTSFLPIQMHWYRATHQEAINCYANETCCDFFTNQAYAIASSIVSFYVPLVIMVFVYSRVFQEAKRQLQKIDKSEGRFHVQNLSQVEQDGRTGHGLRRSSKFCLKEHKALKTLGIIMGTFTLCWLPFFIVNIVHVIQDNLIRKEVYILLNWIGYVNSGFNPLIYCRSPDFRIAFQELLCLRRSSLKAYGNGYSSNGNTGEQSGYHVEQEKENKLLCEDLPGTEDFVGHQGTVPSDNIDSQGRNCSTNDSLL
APJ agonist: agonists of human APJ apelin receptor. CHO-K1 APJ PathHunter beta-arrestin, luminescence; 0% DMSO wells, 100% apelin. activation, % at 20 µM. P35414. hit rate 0.11% among 330,000;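 active means activation more than six SD over the plate average, tested at 20 µM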;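 further: 0% = DMSO alone and 100% = apelin-13 at 10 nM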
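Material: CHO-K1 APJ beta-arrestin complementation cell line; Input: cell density 1000 per well; Incubation: compound stimulation 90 min at 25 °C, detection 60 min; Signal: luminescence from split beta-galactosidase complementation, Galacton Star/Emerald II substrate; Controls: DMSO-only wells as negative, 10 nM Apelin-13 as positive control.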
APJ antag: APJ receptor antagonism; P35414; CHO-K1 APJ beta-arrestin complementation, luminescence; inhibition, % at 20 µM; hit rate 0.32% among 330,000; AID 2521;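 active means inhibition above about 40% at 20 µM, limit read from the data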;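 further: cells challenged with 10 nM apelin-13 agonist together with compound; plate controls were apelin-13 plus DMSO wells for no effect and DMSO wells lacking apelin-13 for full effect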
PfGluPho conf: PfG6PD inhibition, single-dose confirmed. hit rate 34% among 2,400. shares compounds with PfG6PD inh. inhibition, % at 20 µM. recombinant PfGluPho, NADPH-diaphorase-resazurin fluorescence;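 active means inhibition of at least 50% at 20 µM in any single replicate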;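 further: 0% = DMSO with substrate and 100% = DMSO lacking glucose-6-phosphate substrate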
Diaphorase 10uM: inhibits diaphorase or oxidizes, flagging false PfG6PD hits | diaphorase-coupled resazurin reduction, fluorescence, NADPH 10 uM | shares compounds with PfG6PD inh | inhibition, % at 20 µM | hit rate 39% among 820;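 active means average inhibition reaching 50% or more with the compound at 20 µM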;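 further: resorufin red fluorescence formed as diaphorase reduces resazurin using NADPH; 0% = DMSO with enzyme and 100% = DMSO without enzyme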
Diaphorase 30uM: inhibits diaphorase or oxidizes, flagging false PfG6PD hits | Diaphorase/resazurin coupled assay, resorufin fluorescence, 30 uM NADPH | hit rate 29% among 820 | inhibition, % at 20 µM | shares compounds with PfG6PD inh;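 active means inhibition averaging 50% or more, tested at 20 µM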;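 further: 0% = DMSO with enzyme and 100% = DMSO wells lacking diaphorase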
* marks the source's active call; other numbers are inactive results; · = no result given. Rows were chosen to be rich in hits. Some 1.7% of all compounds tested hit in one or more screens of this group.

SMILES | CCR6 antag | CXCR6 inh | PfG6PD inh | B2AR ag | APJ agonist | APJ antag | PfGluPho conf | others
COC(=O)C1=C(C)NC(C)=C(C(=O)OCC(C)C)C1c1ccccc1[N+](=O)[O-] (stereo unspecified) | -5.4 | -14.2 | 61.6* | 19.3 | 13.4 | -3.2 | 1.7
COCc1cccc(-c2csc(C(C)(NC(C)=O)c3ccc(OC)cc3)n2)c1 (stereo unspecified) | · | 5.5 | · | · | · | · | ·
N#C/C(C(=O)Nc1ccc(Cl)cc1)=C(/S)Nc1ccccc1 | 8.5 | 0.8 | 95.2* | -11.5 | 1.8 | 0.5 | 82.7* | Diaphorase 10uM=-17.5;Diaphorase 30uM=-2.9
CN(C(=O)c1cnc(N2CCN(c3ncccn3)CC2)c2ccccc12)c1ccc(Cl)cc1 | -7.1 | 9.4 | 97.6* | 20.5 | 1.3 | 6.9 | 35.2
CCOc1cccc(CNc2ccc(O)cc2)c1OCc1ccc(Cl)cc1Cl | 29.7 | -4.9 | 69.4* | 2.7 | 8.1 | -42.3 | 26.1
Cc1cc(CNC[C@H]2O[C@@H](n3ccc(N)nc3=O)[C@H](O)[C@@H]2O)no1 | · | -1.1 | 1.9 | · | · | · | ·
C=CCOc1ccc(Cl)cc1-c1noc(-c2csc([C@H]3C[C@H](O)[C@@H](CO)O3)n2)n1 | · | -1.2 | · | · | · | · | ·
CC(C)n1c(=O)c2ccccc2n1Cc1cn(Cc2cccs2)nn1 | · | 2.1 | · | · | · | · | ·
CC(C)OP(=O)(c1ccc(N(C)C)cc1)C(O)c1ccc(N(C)C)cc1 (stereo unspecified) | 13.3 | 1.3 | 67.8* | 7.1 | -1.2 | 11.9 | 8.3
O=[N+]([O-])c1cccc(SSc2cccc([N+](=O)[O-])c2)c1 | 10.6 | -10.6 | 115.2* | 3.5 | · | · | 51.7* | Diaphorase 10uM=-8.0;Diaphorase 30uM=-6.4
CCN1CCN(C(=S)Nc2ccc(Cl)c(Cl)c2)CC1 | 0.2 | -10.4 | 6.4 | 0.8 | -3.1 | -7.1 | ·
CCC(C)N(CCNC(=O)c1ccc2c(c1)NC(=O)c1ccccc1S2)C1CCCCC1 (stereo unspecified) | 30.9 | -1.9 | 76.4* | 22.5 | 0.4 | -42.1 | 93.1* | Diaphorase 10uM=-7.9;Diaphorase 30uM=-12.7
Cn1c(C(=O)Nc2ccc3c(c2)OCCO3)cc2sccc21 | -0.4 | -6.1 | 65.8* | -4.8 | -1.3 | -9.3 | 18.1
CN1CCc2cccc3c2[C@@H]1Cc1ccc(O)c(O)c1-3 | 6.7 | 4.2 | 89.0* | -2.9 | 15.0 | 17.7 | 86.2* | Diaphorase 10uM=10.1;Diaphorase 30uM=5.9
COc1ccc2nc(SCC(=O)NC3CCCc4ccccc43)[nH]c2c1 (stereo unspecified) | 1.2 | -4.3 | 16.5 | -0.1 | -0.6 | 1.6 | ·
COc1ccccc1N1C(=O)C=C(Sc2nc(C)cc(C)n2)C1=O | 94.2* | 11.3 | 79.0* | 6.6 | -1.7 | -10.9 | 87.2* | Diaphorase 10uM=-4.2;Diaphorase 30uM=-15.1
COc1ccccc1-c1oc2ccccc2c1-c1ccc2cc[nH]c2c1 | 0.9 | -3.3 | 63.3* | -4.3 | -2.2 | -6.8 | -11.1
CCN(C(=O)CSc1nnc(-c2ccco2)n1CC)c1c(N)n(Cc2ccccc2)c(=O)[nH]c1=O | 8.1 | -1.1 | -3.6 | 4.3 | -1.8 | -4.9 | ·
CC(=O)Nc1ccc(S(=O)(=O)NNc2ccc([N+](=O)[O-])cc2)cc1 | -4.0 | -9.5 | 74.6* | 1.8 | 4.1 | -31.8 | 33.4
CC[n+]1c(/C=C2/C=C(C)CC(C)(C)C2)sc2ccc(OC)cc21 | 8.3 | -4.9 | 45.4 | 4.7 | -0.4 | 13.6 | ·
O=C1c2ccccc2C(=O)c2c1oc(C(F)(F)F)c2C(=O)c1ccccc1 | 15.4 | 2.3 | 74.3* | 10.0 | 4.9 | -20.1 | 16.2
O=C(CSc1nc2ccccc2[nH]1)NC1CCCc2ccccc21 (stereo unspecified) | 2.9 | -4.1 | 64.2* | -14.3 | -0.1 | -0.8 | 56.9* | Diaphorase 10uM=42.3;Diaphorase 30uM=39.5
CCOc1ccccc1NC(=S)Nn1cnnc1 | 4.6 | 6.3 | 62.5* | -7.6 | -8.2 | 17.3 | 29.9
CN(C)/C=C1\Oc2ccc3ccccc3c2C1=O | -4.7 | -0.2 | 29.8 | -5.5 | 2.3 | -51.4 | ·
CCCCCCn1c(=O)n2n(c1=O)[C@@H]1CN(S(=O)(=O)c3ccc(C)cc3)C[C@]1(O)[C@@H](OC(=O)NC1CC1)C2 | · | -0.2 | -2.1 | · | · | · | ·
COC(=O)c1cc2c(n1S(=O)(=O)c1ccc(C)cc1)C(=O)C(=O)c1[nH]cc(C(=O)OCc3ccccc3)c1-2 | -1.8 | 0.9 | 77.5* | -9.5 | · | · | 50.5* | Diaphorase 10uM=36.5;Diaphorase 30uM=37.0
CC1=C(C(=O)N2CCOCC2)CC(CC(=O)NCCN2CCOCC2)C(=O)N1Cc1ccc(F)cc1 (stereo unspecified) | · | 6.1 | -10.7 | · | · | · | ·
Cc1ccc(NC(=O)C2C(=O)N(CCO)C3(C)CC2c2ccccc2O3)cc1 (stereo unspecified) | 3.2 | 4.0 | 65.1* | 18.5 | -4.9 | -3.6 | 33.0
